{"data": "Experimental data of several laboratories", "note": "Lines come from different studies, so protocols differ."}
{"Compound": "Cc1ccc(-c2nc3ccccc3s2)cc1NC(=O)c1cc([N+](=O)[O-])c(NCCN)cc1Cl", "organism": "Leishmania mexicana", "test": "parasite growth", "test system": "J774.A1", "setting": "intracellular, amastigote", "quantity": "EC50", "value": "250 nM"}
{"Compound": "O=C(O)CN1C(=O)/C(=C/c2ccc(-c3ccc(N(c4ccccc4)c4ccccc4)cc3)cc2)NC1=S", "organism": "Staphylococcus epidermidis", "test": "microbial killing, broth dilution", "test system": "ATCC12228", "quantity": "MBC", "value": "3.9 µg/mL"}
{"Compound": "O=C(Nc1cncc(-c2nc3ccccc3o2)c1)c1cc([N+](=O)[O-])c(N2CCNCC2)cc1Cl", "organism": "Leishmania mexicana", "test": "parasite growth", "test system": "J774.A1", "setting": "intracellular, amastigote", "quantity": "EC50", "value": "750 nM"}
{"Compound": "CC1(C)CC[C@]2(NC(=O)NCCN3CCCC3)CC[C@]3(C)C(=CC[C@@H]4[C@@]5(C)CC[C@@H]6OC(C)(C)OC[C@@]6(C)[C@@H]5CC[C@]43C)[C@@H]2C1", "organism": "Leishmania mexicana", "test": "parasite growth, resazurin", "setting": "50 µM, amastigote", "quantity": "inhibition", "value": "99.1%"}
{"Compound": "O=C(Nc1ccccc1-c1ccc(F)c(F)c1)c1nccnc1C(F)(F)F", "organism": "Verticillium", "test": "microbial growth", "quantity": "EC50", "value": "11 µg/mL"}
{"Compound": "CC1(C)CC[C@]2(C(=O)O)CC[C@]3(C)C(=CC[C@@H]4[C@@]5(C)CC[C@H](O[C@@H]6OC[C@H](O)[C@H](O)[C@H]6O)[C@@](C)(CO)[C@@H]5CC[C@]43C)[C@@H]2C1", "organism": "Leishmania mexicana", "test": "parasite growth, resazurin", "setting": "50 µM, amastigote", "quantity": "inhibition", "value": "96.9%"}
{"Compound": "O=C1NC(=S)N/C1=C\\c1c2ccccc2c(-c2ccc(N(c3ccccc3)c3ccccc3)cc2)c2ccccc12", "organism": "Staphylococcus epidermidis", "test": "microbial growth, broth dilution", "test system": "ATCC12228", "quantity": "MIC", "value": "> 1000 µg/mL"}
{"Compound": "Cc1ccc(-c2nc3ccccc3s2)cc1NC(=O)c1cc([N+](=O)[O-])c(N2CCCCC2)cc1Cl", "organism": "Leishmania mexicana", "test": "parasite growth", "test system": "J774.A1", "setting": "intracellular, amastigote", "quantity": "EC50", "value": "> 10000 nM"}
{"Compound": "CC1(C)CC[C@]2(NC(=O)N3CCC[C@H]3CN3CCCC3)CC[C@]3(C)C(=CC[C@@H]4[C@@]5(C)CC[C@@H]6OC(C)(C)OC[C@@]6(C)[C@@H]5CC[C@]43C)[C@@H]2C1", "organism": "Leishmania mexicana", "test": "parasite growth, resazurin", "setting": "50 µM, amastigote", "quantity": "inhibition", "value": "97.6%"}
